Reference: ChEMBL document CHEMBL5696442, “Discovery of type II inhibitors of TGFβ-activated kinase 1 (TAK1) and mitogen-activated protein kinase kinase kinase kinase 2 (MAP4K2)” (J Med Chem, 2015)
Calls of active or inactive are those of the source. The calls are words filed in the database; no cut-off is given here.

Legend:
[1] = biological target: Cyclin-dependent kinase 17 (Homo sapiens) (UniProt Q00537); assay: Inhibition of PCTAIRE2 PCTAIRE3 Lys1 labeling site in human Huh-7 cell lysate at 1 uM by KiNativ Profiling analysis relative to control; type: subcellular
[2] = biological target: DNA-PK/Ku70/Ku85 (Homo sapiens) (UniProt P78527+P12956+P13010); assay: Inhibition of DNAPK ATP labeling site harbouring KGGSWIQEINVAEK in human Huh-7 cell lysate at 1 uM by KiNativ Profiling analysis relative to control; type: subcellular
[3] = biological target: Phosphatidylinositol 4-kinase type 2-beta (Homo sapiens) (UniProt Q8TCG2); assay: Inhibition of PI4K2B ATP labeling site in human Huh-7 cell lysate at 1 uM by KiNativ Profiling analysis relative to control; type: subcellular
Chain of Phosphatidylinositol 4-kinase type 2-beta (Homo sapiens) (Q8TCG2 whole entry): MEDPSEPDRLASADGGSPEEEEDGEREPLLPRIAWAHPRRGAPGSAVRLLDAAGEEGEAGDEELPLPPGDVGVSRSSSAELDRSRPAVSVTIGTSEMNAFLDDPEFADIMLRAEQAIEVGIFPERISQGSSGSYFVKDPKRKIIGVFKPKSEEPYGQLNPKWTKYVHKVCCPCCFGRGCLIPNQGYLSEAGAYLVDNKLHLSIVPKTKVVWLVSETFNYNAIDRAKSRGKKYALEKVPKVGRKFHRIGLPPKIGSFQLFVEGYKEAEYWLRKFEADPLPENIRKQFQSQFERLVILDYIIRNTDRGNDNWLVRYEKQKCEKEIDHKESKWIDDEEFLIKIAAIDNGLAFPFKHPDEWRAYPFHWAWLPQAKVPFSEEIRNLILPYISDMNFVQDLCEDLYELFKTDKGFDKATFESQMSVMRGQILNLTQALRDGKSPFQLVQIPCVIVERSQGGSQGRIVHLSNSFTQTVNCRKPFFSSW

[4] = biological target: Glycogen synthase kinase-3 beta (Homo sapiens) (UniProt P49841); assay: Inhibition of GSK3B Lys2 labeling site in human Huh-7 cell lysate at 1 uM by KiNativ Profiling analysis relative to control; type: subcellular
[5] = biological target: Mitogen-activated protein kinase 8 (Homo sapiens, UniProt P45983); assay: Inhibition of JNK1 Lys2 labeling site in human Huh-7 cells at 1 uM by KiNativ Profiling analysis relative to control; type: cell-based
[6] = biological target: MAP/microtubule affinity-regulating kinase 3 (Homo sapiens) (UniProt P27448); assay: Inhibition of MARK3 Lys1 labeling site in human Huh-7 cell lysate at 1 uM by KiNativ Profiling analysis relative to control; type: subcellular
[7] = biological target: T1, Mitogen-activated protein kinase kinase kinase 3 (Homo sapiens) (UniProt Q99759); assay: Inhibition of MAP3K3 Lys2 labeling site in human A-375 cells at 0.05 uM by KiNativ Profiling analysis relative to control; type: cell-based
T1 sequence (whole entry): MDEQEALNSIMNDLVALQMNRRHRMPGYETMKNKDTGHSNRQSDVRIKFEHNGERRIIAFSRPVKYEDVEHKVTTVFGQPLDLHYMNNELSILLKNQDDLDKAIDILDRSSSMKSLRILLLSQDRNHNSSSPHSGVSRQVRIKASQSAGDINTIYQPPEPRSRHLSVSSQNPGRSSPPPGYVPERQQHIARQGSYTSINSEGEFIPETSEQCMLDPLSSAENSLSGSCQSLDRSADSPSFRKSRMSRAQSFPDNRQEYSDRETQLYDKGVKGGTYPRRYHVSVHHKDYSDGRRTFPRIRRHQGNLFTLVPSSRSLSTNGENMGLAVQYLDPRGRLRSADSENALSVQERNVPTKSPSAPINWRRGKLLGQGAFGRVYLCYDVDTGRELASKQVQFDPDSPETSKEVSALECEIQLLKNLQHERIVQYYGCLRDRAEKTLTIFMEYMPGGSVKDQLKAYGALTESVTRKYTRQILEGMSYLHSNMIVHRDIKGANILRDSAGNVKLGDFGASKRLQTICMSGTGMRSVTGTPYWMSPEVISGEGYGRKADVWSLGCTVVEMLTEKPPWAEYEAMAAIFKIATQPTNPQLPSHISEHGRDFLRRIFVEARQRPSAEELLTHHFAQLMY

[8] = tested on: Epidermal growth factor receptor (Homo sapiens), P00533 [UNDEFINED MUTATION]; details: dose 10.0 µM
[9] = biological target: T1, Mitogen-activated protein kinase kinase kinase 3 (Homo sapiens); assay: Inhibition of MAP3K3 (unknown origin) at 10 uM by Ambit Kinomescan binding assay relative to control
[10] = biological target: Myosin light chain kinase, smooth muscle (Homo sapiens) (UniProt Q15746); assay: Inhibition of MYLK (unknown origin) at 10 uM by Ambit Kinomescan binding assay
Chain of Myosin light chain kinase, smooth muscle (Homo sapiens) (Q15746 whole entry): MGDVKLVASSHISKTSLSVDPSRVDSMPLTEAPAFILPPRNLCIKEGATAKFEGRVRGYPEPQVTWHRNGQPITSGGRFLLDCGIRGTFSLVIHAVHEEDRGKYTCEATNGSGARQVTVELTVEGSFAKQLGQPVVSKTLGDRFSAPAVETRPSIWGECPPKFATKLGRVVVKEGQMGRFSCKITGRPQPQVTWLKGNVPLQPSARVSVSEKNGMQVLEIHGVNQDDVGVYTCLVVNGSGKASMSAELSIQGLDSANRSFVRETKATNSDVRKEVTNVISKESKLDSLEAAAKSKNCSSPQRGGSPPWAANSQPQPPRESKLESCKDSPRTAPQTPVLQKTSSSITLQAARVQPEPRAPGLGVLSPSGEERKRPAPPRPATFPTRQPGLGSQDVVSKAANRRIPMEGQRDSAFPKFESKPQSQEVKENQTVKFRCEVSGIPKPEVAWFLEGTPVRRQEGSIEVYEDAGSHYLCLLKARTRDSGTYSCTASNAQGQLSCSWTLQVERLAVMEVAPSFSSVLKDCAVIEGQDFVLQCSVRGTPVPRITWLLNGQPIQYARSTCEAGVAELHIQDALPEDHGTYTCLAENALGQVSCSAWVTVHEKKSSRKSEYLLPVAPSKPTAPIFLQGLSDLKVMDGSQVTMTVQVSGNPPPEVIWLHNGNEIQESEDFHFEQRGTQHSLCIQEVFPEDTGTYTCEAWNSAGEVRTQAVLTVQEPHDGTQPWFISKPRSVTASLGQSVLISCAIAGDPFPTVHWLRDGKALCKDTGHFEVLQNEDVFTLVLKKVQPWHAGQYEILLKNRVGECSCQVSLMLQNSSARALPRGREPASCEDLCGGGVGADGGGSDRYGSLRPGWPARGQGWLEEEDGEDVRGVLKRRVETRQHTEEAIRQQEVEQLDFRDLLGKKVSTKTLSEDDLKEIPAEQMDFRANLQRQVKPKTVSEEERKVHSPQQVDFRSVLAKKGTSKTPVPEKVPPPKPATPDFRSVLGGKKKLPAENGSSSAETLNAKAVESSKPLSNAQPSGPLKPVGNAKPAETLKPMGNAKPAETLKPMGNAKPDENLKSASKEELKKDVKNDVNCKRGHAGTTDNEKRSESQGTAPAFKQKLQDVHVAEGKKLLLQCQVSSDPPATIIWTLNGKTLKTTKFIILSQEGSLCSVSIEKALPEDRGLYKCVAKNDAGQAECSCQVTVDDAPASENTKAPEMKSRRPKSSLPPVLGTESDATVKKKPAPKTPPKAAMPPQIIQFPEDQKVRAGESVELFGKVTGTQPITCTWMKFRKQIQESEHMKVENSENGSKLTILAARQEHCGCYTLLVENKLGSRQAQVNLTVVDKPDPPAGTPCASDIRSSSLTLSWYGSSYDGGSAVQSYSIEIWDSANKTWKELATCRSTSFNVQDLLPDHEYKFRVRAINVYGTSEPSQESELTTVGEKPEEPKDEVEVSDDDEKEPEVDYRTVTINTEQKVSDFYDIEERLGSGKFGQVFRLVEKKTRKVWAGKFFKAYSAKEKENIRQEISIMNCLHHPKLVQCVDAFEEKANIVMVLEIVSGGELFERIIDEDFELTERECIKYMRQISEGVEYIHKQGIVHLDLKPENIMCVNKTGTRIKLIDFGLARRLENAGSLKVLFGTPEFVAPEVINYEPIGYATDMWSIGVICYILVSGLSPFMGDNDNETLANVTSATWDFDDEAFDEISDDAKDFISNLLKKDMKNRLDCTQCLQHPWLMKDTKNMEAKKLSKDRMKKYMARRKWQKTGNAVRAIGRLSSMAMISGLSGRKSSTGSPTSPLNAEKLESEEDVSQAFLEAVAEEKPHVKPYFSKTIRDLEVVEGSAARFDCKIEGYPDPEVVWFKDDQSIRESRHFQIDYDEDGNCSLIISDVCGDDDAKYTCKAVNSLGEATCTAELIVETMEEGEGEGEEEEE
Outline: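 In vitro ATP-site competition binding assay against a panel of over 420 kinases (KinomeScan), with compound tested at 10 or 1 μM.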

[11] = tested on: Serine/threonine-protein kinase B-raf (Homo sapiens), P15056 [V600E]; assay: Inhibition of BRAF V600E mutant (unknown origin) at 10 uM by Ambit Kinomescan binding assay relative to control
[12] = biological target: Peripheral plasma membrane protein CASK (Homo sapiens) (UniProt O14936); assay: Inhibition of CASK K1 labeling site in human Huh-7 cells at 1 uM by KiNativ Profiling analysis relative to control
[13] = biological target: Calcium/calmodulin-dependent protein kinase type II subunit gamma (Homo sapiens) (UniProt Q13555); assay: Inhibition of CAMK2g K1 labeling site harbouring KTSTQEYAAKIINTK in human Huh-7 cells at 1 uM by KiNativ Profiling analysis relative to control; type: cell-based
Chain of Calcium/calmodulin-dependent protein kinase type II subunit gamma (Homo sapiens) (Q13555 whole entry): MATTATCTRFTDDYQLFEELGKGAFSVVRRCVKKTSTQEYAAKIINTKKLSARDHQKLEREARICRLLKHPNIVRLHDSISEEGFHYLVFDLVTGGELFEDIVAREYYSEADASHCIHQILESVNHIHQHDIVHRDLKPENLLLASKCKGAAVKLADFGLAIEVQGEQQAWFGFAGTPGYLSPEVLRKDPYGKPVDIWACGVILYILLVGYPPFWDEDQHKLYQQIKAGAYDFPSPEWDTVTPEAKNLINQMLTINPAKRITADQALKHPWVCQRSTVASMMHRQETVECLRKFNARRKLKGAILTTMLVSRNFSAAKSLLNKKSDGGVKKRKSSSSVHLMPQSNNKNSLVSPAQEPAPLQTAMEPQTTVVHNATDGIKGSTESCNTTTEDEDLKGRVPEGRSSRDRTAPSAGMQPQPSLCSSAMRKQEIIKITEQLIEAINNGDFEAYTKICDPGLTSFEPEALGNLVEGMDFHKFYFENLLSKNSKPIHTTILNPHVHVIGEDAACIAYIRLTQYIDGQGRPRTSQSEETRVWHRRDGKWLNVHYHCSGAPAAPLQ

[14] = biological target: Mitogen-activated protein kinase 9 (Homo sapiens, UniProt P45984); assay: Inhibition of JNK2 (unknown origin) at 10 uM by Ambit Kinomescan binding assay relative to control
Chain of Mitogen-activated protein kinase 9 (P45984 whole entry, looked up): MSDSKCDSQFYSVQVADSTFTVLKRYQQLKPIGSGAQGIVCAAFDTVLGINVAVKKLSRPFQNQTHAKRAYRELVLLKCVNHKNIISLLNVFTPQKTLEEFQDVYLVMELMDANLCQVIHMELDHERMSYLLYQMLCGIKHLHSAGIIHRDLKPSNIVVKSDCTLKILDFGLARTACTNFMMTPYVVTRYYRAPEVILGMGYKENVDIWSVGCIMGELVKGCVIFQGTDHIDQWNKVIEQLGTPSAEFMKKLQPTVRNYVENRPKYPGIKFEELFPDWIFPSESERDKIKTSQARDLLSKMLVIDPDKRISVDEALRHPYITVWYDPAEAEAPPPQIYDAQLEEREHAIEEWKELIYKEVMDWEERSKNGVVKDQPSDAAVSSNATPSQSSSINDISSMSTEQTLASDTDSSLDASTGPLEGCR

[15] = tested on: Mast/stem cell growth factor receptor Kit (Homo sapiens), P10721 [V559D,T670I]; assay: Inhibition of KIT V559D/T670I double mutant (unknown origin) at 10 uM by Ambit Kinomescan binding assay relative to control
[16] = biological target: Serine/threonine-protein kinase 35 (Homo sapiens) (UniProt Q8TDR2); assay: Inhibition of STK35 (unknown origin) at 1 uM by Ambit Kinomescan binding assay relative to control
Chain of Serine/threonine-protein kinase 35 (Homo sapiens) (Q8TDR2 whole entry, the tested form may be a part): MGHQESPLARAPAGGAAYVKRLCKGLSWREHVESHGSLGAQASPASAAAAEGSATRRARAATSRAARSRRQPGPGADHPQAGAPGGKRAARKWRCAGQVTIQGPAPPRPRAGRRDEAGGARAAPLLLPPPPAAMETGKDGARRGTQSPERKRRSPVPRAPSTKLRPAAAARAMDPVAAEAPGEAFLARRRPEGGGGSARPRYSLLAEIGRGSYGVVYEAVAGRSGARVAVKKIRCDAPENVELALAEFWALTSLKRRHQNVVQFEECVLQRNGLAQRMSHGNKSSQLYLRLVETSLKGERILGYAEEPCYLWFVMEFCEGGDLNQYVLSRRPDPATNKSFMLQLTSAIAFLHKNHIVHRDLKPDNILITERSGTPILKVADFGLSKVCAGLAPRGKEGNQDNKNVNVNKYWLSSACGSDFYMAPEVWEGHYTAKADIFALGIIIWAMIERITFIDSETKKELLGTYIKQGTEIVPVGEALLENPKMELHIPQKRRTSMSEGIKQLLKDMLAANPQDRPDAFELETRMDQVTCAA

[17] = biological target: Non-receptor tyrosine-protein kinase TYK2 (Homo sapiens) (UniProt P29597); assay: Inhibition of TYK2 JH1catalytic domain (unknown origin) at 1 uM by Ambit Kinomescan binding assay relative to control
[18] = biological target: Serine/threonine-protein kinase 38-like (Homo sapiens) (UniProt Q9Y2H1); assay: Inhibition of NDR2 Lys1 labeling site harbouring DTGHIYAMKILR in human A-375 cells at 5 uM by KiNativ Profiling analysis relative to control; type: cell-based
Chain of Serine/threonine-protein kinase 38-like (Homo sapiens) (Q9Y2H1 2-464 limits assumed): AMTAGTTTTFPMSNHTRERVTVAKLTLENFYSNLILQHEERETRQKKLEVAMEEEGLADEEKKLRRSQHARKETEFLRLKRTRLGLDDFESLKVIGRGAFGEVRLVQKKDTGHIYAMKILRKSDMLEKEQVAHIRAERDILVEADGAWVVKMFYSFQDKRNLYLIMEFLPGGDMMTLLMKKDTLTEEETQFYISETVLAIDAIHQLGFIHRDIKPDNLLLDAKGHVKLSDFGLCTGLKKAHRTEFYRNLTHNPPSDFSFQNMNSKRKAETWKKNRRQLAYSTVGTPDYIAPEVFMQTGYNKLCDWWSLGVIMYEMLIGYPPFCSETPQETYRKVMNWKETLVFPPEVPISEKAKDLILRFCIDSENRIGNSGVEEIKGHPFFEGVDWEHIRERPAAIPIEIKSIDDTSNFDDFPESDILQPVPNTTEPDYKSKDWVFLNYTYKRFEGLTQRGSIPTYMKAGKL

[19] = biological target: cAMP-dependent protein kinase catalytic subunit beta (Homo sapiens) (UniProt P22694); assay: Inhibition of PKAC beta (unknown origin) at 1 uM by Ambit Kinomescan binding assay relative to control
[20] = biological target: Mitogen-activated protein kinase 1 (Homo sapiens) (UniProt P28482); assay: Inhibition of ERK2 (unknown origin) at 1 uM by Ambit Kinomescan binding assay relative to control
Chain of Mitogen-activated protein kinase 1 (Homo sapiens) (P28482 whole entry): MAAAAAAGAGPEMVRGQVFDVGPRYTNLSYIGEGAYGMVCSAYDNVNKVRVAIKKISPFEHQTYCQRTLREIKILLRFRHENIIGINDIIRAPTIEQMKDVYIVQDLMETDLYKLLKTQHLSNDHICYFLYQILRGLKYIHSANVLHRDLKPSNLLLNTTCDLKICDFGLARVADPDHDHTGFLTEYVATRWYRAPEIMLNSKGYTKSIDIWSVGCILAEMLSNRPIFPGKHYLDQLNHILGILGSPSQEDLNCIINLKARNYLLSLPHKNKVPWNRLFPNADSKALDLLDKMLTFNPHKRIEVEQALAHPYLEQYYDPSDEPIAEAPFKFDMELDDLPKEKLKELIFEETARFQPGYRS

In the case of `CNc1cc(Oc2cc(C(=O)Nc3cc(N4CCN(C)CC4)cc(C(F)(F)F)c3)ccc2C)ncn1`, the inhibition [1] was -9.5%, the inhibition [2] was -5.7% and the inhibition [3] was 25%. For the same compound, the inhibition [4] was 6%, the inhibition [5] was 14.5% and the inhibition [6] was 13.8%.
Work on `CCN1CCN(Cc2ccc(NC(=O)c3ccc(C)c(Oc4ccnc5[nH]ccc45)c3)cc2C(F)(F)F)CC1` yielded an inhibition [7] of 7.6%, an inhibition [8] of 1.2% and an inhibition [9] of 12%. The inhibition [10] was “inactive”, the inhibition [11] was 4% and the inhibition [12] was 3.8%. It also gave an inhibition [13] of 1.3%, an inhibition [14] of 0% and an inhibition [15] of 0.05%.
Work on `CCN1CCN(Cc2ccc(NC(=O)c3ccc(C)c(/C=C/c4cnc5[nH]ccc5c4OC)c3)cc2C(F)(F)F)CC1` yielded an inhibition [16] of 65%, an inhibition [17] of 70% and an inhibition [18] of 20.7%. For the same compound, the inhibition [19] was 76% and the inhibition [20] was 100%.
